In ChEMBL document CHEMBL4330172, “Astratides: Insulin-Modulating, Insecticidal, and Antifungal Cysteine-Rich Peptides from Astragalus membranaceus” (J Nat Prod, 2019):
The source made the active and inactive calls. The rule behind the calls is not given here. Where a SMILES comes first, the peptide text is derived from it.

Legend:
[1] = Stability in water at 200 uM at 100 degC for 2 hrs by RP-HPLC analysis; assay type: physicochemical; details: read-out: Stability
Procedure, shortened: (§1)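 Peptide at 200 μM held in a 100 °C water bath or in HCl (pH 2) for 2 h. Sampled at 0, 30, 60, 90 and 120 min, quenched on ice (heat) or with NaOH (acid). Remaining peptide measured by RP-HPLC, in triplicate.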

[2] = Stability in human serum after 36 hrs by RP-HPLC analysis; assay type: ADME, cell-free; details: read-out: Stability
Procedure, shortened: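 Peptide (0.2 mg) incubated with 25% human male AB serum in phenol red-free DMEM at 37 °C. Aliquots taken at 0, 12, 24 and 48 h, quenched with 95% EtOH, held 15 min at 4 °C and centrifuged. Intact peptide quantified by RP-HPLC, in triplicate.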

pepsin = test: Stability in pH 2 HCl assessed as pepsin (unknown origin)-mediated compound hydrolysis by measuring parent compound remaining at 200 uM up to 6 hrs by RP-HPLC analysis; assay type: ADME; details: human, pepsin in pH 2 HCl, read-out: Stability
Procedure, shortened: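 Peptide at 200 μM incubated at 37 °C for 6 h with 4 mg/mL pepsin in HCl (pH 2), or with 20 U/mL aminopeptidase I in 20 mM tricine/0.05% BSA (pH 8.0). Sampled at 0, 2, 4 and 6 h, quenched with NaOH or HCl. Remaining peptide measured by RP-HPLC, in triplicate.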

Beta-TC6 [3] = test: Decrease in insulin secretion in mouse BetaTC6 cells assessed as insulin level at 1 to 100 uM after 24 hrs by ELISA (reference value: 1225.2 uIU/ml); assay type: functional
Procedure, shortened: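 Beta-TC-6 cells grown in high-glucose DMEM with 15% FBS. Seeded at 5000 cells/mL for 24 h, then treated 24 h with peptide at 0.01, 0.1, 1, 10 or 100 μM. Controls were 10 μM GW9508 (positive) and 0.1% DMSO (negative). Secreted insulin measured by mouse insulin ELISA.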

Beta-TC6 [4] = test: Decrease in insulin secretion in mouse BetaTC6 cells at 1 to 100 uM after 24 hrs by ELISA; assay type: functional, cell-based
Procedure, shortened: (§2)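 Beta-TC-6 cells grown in high-glucose DMEM with 15% FBS at 37 °C, 5% CO2. Seeded 24 h, then treated 24 h with peptide (0.01, 0.1, 1, 10, 100 μM). Positive control 10 μM GW9508, negative control 0.1% DMSO. Secreted insulin measured by mouse insulin ELISA, reported in μIU/mL.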

CHO-K1 = test: Cytotoxicity against CHOK1 cells up to 200 uM after 24 hrs by MTT assay; assay type: cell-based, Cricetulus griseus; details: chinese hamster, cho-k1, 24 h
Procedure, shortened: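 CHO-K1 cells grown at 37 °C, 5% CO2 in DMEM with 10% FBS, exposed 24 h to peptide at 0.01–200 μM. Negative control 0.1% DMSO, positive control 10% Triton X-100. Viability read by MTT (0.5 mg/mL, 4 h), then DMSO solubilisation 1 h, absorbance at 550 nm.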

Beta-TC6 [5] = test: Decrease in insulin secretion in mouse BetaTC6 cells up to 1 uM after 24 hrs by ELISA; assay type: functional, cell-based; procedure, shortened: as §2
aminopeptidase = aminopeptidase (Homo sapiens, UniProt O43895+P15144+P28838+P50579+P53582+P55786+Q07075+Q6P179+Q6Q4G3+Q6UB28+Q8N6M6+Q8NDH3+Q9H4A4+Q9HAU8+Q9NQH7+Q9NQW7+Q9NZ08+Q9UIQ6+Q9ULA0); test: Stability in pH 8.0 20 mM tricine with 0.05% BSA assessed as aminopeptidase (unknown origin)-mediated compound hydrolysis by measuring parent compound remaining at 200 uM up to 6 hrs by RP-HPLC analysis; details: aminopeptidase in pH 8.0 20 mM tricine with 0.05% BSA
Sf9 [6] = test: Cytotoxicity against Spodoptera frugiperda Sf9 cells assessed as induction of membrane integrity loss at 5 uM after 15 hrs by PKH26-labeling based phase contrast microscopic analysis; assay type: functional, cell-based
Procedure, shortened: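 Sf9 cells grown at 26 °C in Sf-900 III SFM with 2% FBS. Incubated with 5 μM peptide at 26 °C for 15 h. Live-cell bright-field imaging at 0, 1, 4, 8 and 15 h to follow cell shape and membrane integrity.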

Sf9 [7] = test: Cytotoxicity against Spodoptera frugiperda Sf9 cells assessed as induction of membrane integrity loss at 10 uM after 24 hrs using Alex488-labeled test compound by PKH26/Hoechst staining based confocal microscopic analysis
Sf9 [8] = test: (§3) Cytotoxicity against Spodoptera frugiperda Sf9 cells assessed as mortality after 24 hrs by MTT assay; assay type: functional
Procedure, shortened: (§4)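 Sf9 cells seeded at 1 × 10^5 cells/mL for 24 h, then exposed 24 h to peptide at 0.01–200 μM (10 levels). 0.1% DMSO served as negative control, 10% Triton X-100 as positive control. Viability by MTT (0.5 mg/mL, 4 h at 26 °C), DMSO solubilisation, absorbance 550 nm. LD50 taken from the dose–mortality curve.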

[9] = as §3; assay type: functional; details: Sf9, 24 h, read-out: LD50 (the source's name); procedure, shortened: as §4
[10] = Stability in pH 2 HCl at 200 uM for 2 hrs by RP-HPLC analysis; assay type: physicochemical; details: read-out: Stability; procedure, shortened: as §1

CC[C@H](C)[C@H](NC(=O)[C@H](CS)NC(=O)[C@H](Cc1ccccc1)NC(=O)CNC(=O)[C@@H](NC(=O)[C@@H](NC(=O)[C@H](CC(C)C)NC(=O)CNC(=O)[C@@H](NC(=O)[C@@H]1CCCN1C(=O)[C@@H](NC(=O)[C@H](CS)NC(=O)[C@H](CCCNC(=N)N)NC(=O)[C@H](CS)NC(=O)[C@H](CC(=O)O)NC(=O)[C@H](CCCNC(=N)N)NC(=O)[C@H](CO)NC(=O)CNC(=O)[C@H](CS)NC(=O)[C@@H]1CCCN1C(=O)[C@@H]1CCCN1C(=O)[C@@H](NC(=O)[C@H](CCC(=O)O)NC(=O)[C@H](Cc1ccccc1)NC(=O)[C@@H]1CCCN1C(=O)[C@H](CO)NC(=O)[C@H](CS)NC(=O)[C@H](C)NC(=O)CNC(=O)[C@H](CO)NC(=O)[C@H](CS)NC(=O)[C@H](CC(=O)O)NC(=O)[C@@H](N)C(C)C)C(C)C)[C@@H](C)CC)[C@@H](C)CC)C(C)C)C(C)C)C(=O)N[C@@H](Cc1ccc(O)cc1)C(=O)N1CCC[C@H]1C(=O)N[C@H](C(=O)NCC(=O)O)[C@@H](C)O (H-VDCSGACSPFEVPPCGSRDCRCIPIGLVVGFCIYPTG-OH)
remaining at 2 h, 200 µM [1]: 82% | remaining at 36 h [2]: > 90% | remaining at 6 h, 200 µM (pepsin): > 88% | Activity (Beta-TC6 [3]): 811.14 uIU/ml | Activity (Beta-TC6 [4]): Dose-dependent effect | Activity (CHO-K1): Non-Toxic | Activity (Beta-TC6 [5]): inactive | remaining at 6 h, 200 µM (aminopeptidase): > 88% | Activity (Sf9 [6]): Active | Activity (Sf9 [7]): Active | Activity (Sf9 [8]): Dose-dependent effect | LC50 [9]: 5.9 µM | remaining at 2 h, 200 µM [10]: 92%
